Results from the RNAGym collection of RNA variant scans (doi:10.1126/science.aae0568).
Fewer inactive variants are shown than the library holds.

B1: tRNA (parent)
chain: GUUCCGUUGGCGUAAUGGUAACGCGUCUCCCUCCUAAGGAGAAGACUGCGGGUUCGAGUCCCGUACGGAACG

Variants of: B1
Experiment: yeast fitness relative to wild type (ratio to wild type); higher = fitter; tRNA-Arg(CCU), competitive growth, 37 C, YPD
Method in brief: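 Changes in genotype frequencies gave Darwinian fitness relative to wild type. Frequencies were read by 100-nucleotide paired-end sequencing of gene amplicons before and after pooled Saccharomyces cerevisiae strains, carrying tRNA-Arg(CCU) gene variants at the native locus, were competed in YPD at 37°C for 24 hours in six replicates. A genotype was kept only with ≥ 100 starting reads, and estimates < 0.5 were set to 0.5.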

Row | Variant | yeast fitness
1 | GUUCCGUUGGCGUAAUGGUAAGGCCUCUCCCUCCUAGGGAGAAGACUGCGGGUUCGAGUCCCGUUCGGAACG | 0.576
2 | GUUCCGUUGGCGUAAUGGUAAGGCGUCUCCCUCCUAAGGAGAAGACUGCGGGUUCGAGUCCCGUAAGGAACG | 0.704
3 | GUUCCGUUGGCGUAAUGGUAAGGCAUCUCCCUCCUAAGGAGAAGACUGCUGGUUCGAGUCCCGUACGGAACG | 0.593
4 | GUUCCGUUGGCGUAAUGGUAAGGCGUCUCCCUCCUAAGGAGAAGACUGCGGGUUGGAGUCCCGUACGGAACG | 0.585
5 | GUUCCGUUGGCGUAAUGGUAAGGCGUCUCCCUCCUAAGGAGAAGACUGCGGGUUAGAGUCCCGUACGGAACG | 0.712
6 | GUUCCGUUGGCGUAAUGGUAAGGCGUCUCCCUCCUAAGGAGAAGACUGCGGGUUUGUGUCCCGUACGGAACG | ≤ 0.5
7 | GUUCCGUUGGCGUAAUGGUAAGCCGUCUCCCUCCUAAGGAGACGACUGCCGGUUCGAGUCCCGUACGGAACG | ≤ 0.5
8 | GUUCCGUUGGCGUAAUGGUAAGGCGUCUCCCUCCUAAGGAGAAGACUCCGGGUUCGAGUCCCGUACGGAACG | 0.811
9 | GUUCCGUUGGCGUAAUGGUAAGGCGUCUCCCUCCUAAAGAGAAGACUGCGGGUUCGAGUCCCGUACGGAACG | 0.776
10 | GUUCCGUUGGCGUAAUGGUAAGGCGUCUCCCUCCUAAGGAGAAGACUGCGGGUUCGACUCCCGUACGGAACG | 0.971
11 | GUUCCGUUGGCGUAAUGGUAAGGCGUCUCCCUCCUAACGAGAAGACUGCGGGUUCGAGUUCCGUACGGAACG | ≤ 0.5
12 | GUUCCGUUGGCGUAAUGGUAAGGCGUCUCCCUCCUAAGGAGAAGACUGCGGGUUCGAGUGCCGUACGGAACG | 0.621
13 | GUUCCGUUGGCGUAAUGGUAAGGCGUCUCCCUCCUAAGGAGAAGACUGCGAGUUCGUGUCCCGUACGGAACG | ≤ 0.5
14 | GUUCCGUUGGCGUAAUGGUAAGGCGUCUCCCUCCUAAGGACAAGACUGCGGAUUCGAGUCCCGUACGGAACG | ≤ 0.5
15 | GUUCCGUUGGCGUAAUGGUAAGGCGUCUCCCUCCUAAGGAGAAGACUGCGGGUUCGAGUACUGUACGGAACG | 0.589
16 | GUUCCGUUGGCGUAAUGGUAAGGCGUCUCCCUCCUAAGAAGAAGACUGCGGGUUCGAGUCCCGUACGGAACG | 0.773
17 | GUUCCGUUGGCGUAAUGGUAAGGCGUCUCCCUCCUAAGCAGAAGACUGCGGGUUCGAGUCCCGUACGGAACG | 0.823
18 | GUUCCGUUGGCGUAAUGGUAAGGCGUCUCCCUCCUAAUGAGUAGACUGCGGGUUCGAGUCCCGUACGGAACG | ≤ 0.5
19 | GUUCCGUUGGCGUAAUGGUAAGGCGUCUCCCUCCUAAGGAGAAGACUGUGGGUUCGAGUACCGUACGGAACG | ≤ 0.5

Row | Variant | yeast fitness
20 | GUUCCGUUGGCGUAAUGGUAAGGCGUCUCCCUCCUAAGGAGAAGACUGCGGGUUCGACUCUCGUACGGAACG | 0.616
21 | GUUCCGUUGGCGUAAUGGUAAGGCGUCUCCCUCCUAAGGAGAACACUGCGGGUUCGAGUCCCGUACGGAACG | 0.942
22 | GUUCCGUUGGCGUAAUGGUAAGACGUCUCCCUCCUAAAGAGAAGACUGCGGGUUCGAGUCCCGUACGCAACG | 0.572
23 | GUUCCGUUGGCGUAAUGGUAAGGCGUCUCCCUCCUAAGGAGAAGACUGGGGGUUCGAGUCCCGUACGAAACG | 0.529
24 | GUUCCGUUGGCGUAAUGGUAAGGCGUCUCCCUCCUAAGGAGAAGACUGCGGAAUCGAGUCCCGUACGGAACG | ≤ 0.5
25 | GUUCCGUUGGCGUAAUGGUAAGGCGUCUCCCUCCUAAGGAGAAGACUGCAGGUUCGAGCCCCGUACGGAACG | ≤ 0.5
26 | GUUCCGUUGGCGUAAUGGUAAGGCGUCUCCCUCCUAAGGAGAAGACUGCGGGUUCGAGUCGCGUACGGAACG | 0.684
27 | GUUCCGUUGGCGUAAUGGUAAGGCGUCUCCCUCCUAAGGAGAAGACUGUGGGUUCGAGUCCCGUGCGGAACG | 0.785
28 | GUUCCGUUGGCGUAAUGGUAAGGCGUCUCCCUCCUAAGGAGAAGACUGCGGGUUCGAGUCCAGUACGGAACG | 0.787
29 | GUUCCGUUGGCGUAAUGGUAAGCCGUACCCCUCCUAAGGAGAAGACUGCGGGUUCGAGUCCCGUACGGAACG | 0.533
30 | GUUCCGUUGGCGUAAUGGUAAGGCGUCUCCCUCCUAAGGAGAAGACUGCGGGUUCGAGUCCGGUUCGGAACG | 0.534
31 | GUUCCGUUGGCGUAAUGGUAAGGCGUCUCCCUCCUAAGGAGAAGACUGCGGGUUCGAGUCCCAUACGUAACG | ≤ 0.5
32 | GUUCCGUUGGCGUAAUGGUAAGGCGUCUCCCUCCUAAGGAGAAGACUGUGGGUUCGAGUCCCGUAUGGAACG | 0.666
33 | GUUCCGUUGGCGUAAUGGUAAGCCGUACCCCUCCUAAGGAGAAGACUGCGGGUUCGAGUCCCGUACAGAGCG | ≤ 0.5
34 | GUUCCGUUGGCGUAAUGGUAAGGCGUCUCCCUCCUAAGGAGAAGACUGCGGGUUCGAGUCCCAUACGGAACG | 0.891
35 | GUUCCGUUGGCGUAAUGGUAAGGCGUCUCCCUCUUAAGGAGAAGACUGUGGGUUGGAGUCCUGUACGGAACG | ≤ 0.5
36 | GUUCCGUUGGCGUAAUGGUAAGGCAUCUCCCUCCUAUGAAGAAGACAGCGGGUUCGAGUCCCGUACGGAACG | ≤ 0.5
37 | GUUCCGUUGGCGUAAUGGUAAGGCGUCUCCCUCGUAAGGCGAAGACUGCGGGUUCGAGUCCCGUACGGUACG | 0.769
